Data taken from ChEMBL document CHEMBL4373653, “FgaPT2, a biocatalytic tool for alkyl-diversification of indole natural products” (Medchemcomm, 2019).
Calls of active or inactive are those of the source. The calls are words filed in the database; no cut-off is given here.

Tests used:
[1] = molecular target: T1, Tryptophan dimethylallyltransferase (Neosartorya fumigata (strain ATCC MYA-4609 / Af293 / CBS 101355 / FGSCA1100) (Aspergillus fumigatus)) (UniProt Q50EL0); test: Substrate activity at recombinant N-terminal His6-fusion tagged Aspergillus fumigatus FgaPT2 expressed in Escherichia coli BL21 (DE3) assessed as alkylation of L-tryptophan by measuring product formation at pH 7.5 in Tris buffer after 16 hrs by RP-HPLC analysis
T1 sequence (whole entry): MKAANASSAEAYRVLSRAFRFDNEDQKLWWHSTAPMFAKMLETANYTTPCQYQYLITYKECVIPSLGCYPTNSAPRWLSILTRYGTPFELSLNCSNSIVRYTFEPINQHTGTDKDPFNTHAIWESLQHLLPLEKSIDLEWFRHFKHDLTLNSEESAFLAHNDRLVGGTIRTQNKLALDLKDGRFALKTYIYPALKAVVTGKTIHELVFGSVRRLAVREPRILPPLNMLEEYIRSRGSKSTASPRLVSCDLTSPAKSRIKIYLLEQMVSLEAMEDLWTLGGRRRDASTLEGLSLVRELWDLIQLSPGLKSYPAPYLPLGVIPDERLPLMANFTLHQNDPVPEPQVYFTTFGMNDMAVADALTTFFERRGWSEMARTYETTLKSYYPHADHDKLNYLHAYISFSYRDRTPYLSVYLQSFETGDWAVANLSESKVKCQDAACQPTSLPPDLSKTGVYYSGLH
Summary of the method: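 The enzyme was codon-optimized and purified by Ni-NTA. Reaction: 1.2 mM alkyl-PP donor, 1 mM L-Trp, 5 μM FgaPT2 in 25 mM Tris pH 7.5, 5 mM MgCl2, 50 mM KCl, 35 °C for 16 h. It was quenched with an equal volume of methanol and centrifuged. Analysis was by RP-HPLC (C18, water/0.1% TFA–acetonitrile gradient, A254). Negative controls omitted the enzyme or the donor.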

HCT-116 = test: Cytotoxicity against human HCT116 cells incubated for 48 hrs by Celltiter-blue assay; format: cell-based; conditions: HCT-116, 48 h
Summary of the method: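 HCT-116 cells, 2.0e3 per well in McCoy's medium, grown 24 h. A baseline CellTiter-Blue reading (90 min, 37 °C; ex 544/em 590 nm) was taken at treatment. Serial dilutions were added at 4X in medium and incubated 48 h, then read again with CellTiter-Blue. Growth was expressed relative to untreated cells, four-parameter dose-response fit to IC50, n = 2, Taxol internal control.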

[2] = substrate: O=P(O)(O)OP(=O)(O)OCC=C1CCCCC1; conditions: Aspergillus fumigatus Af293
[3] = substrate: C/C=C/COP(=O)(O)OP(=O)(O)O; conditions: Aspergillus fumigatus Af293
[4] = substrate: O=P(O)(O)OP(=O)(O)OCc1ccc(Cl)cc1; conditions: Aspergillus fumigatus Af293
[5] = substrate: CC/C(C)=C/COP(=O)(O)OP(=O)(O)O; conditions: Aspergillus fumigatus Af293
[6] = substrate: O=P(O)(O)OP(=O)(O)OCC1=CCCCC1; conditions: Aspergillus fumigatus Af293
[7] = substrate: C/C=C/C=C(\C)COP(=O)(O)OP(=O)(O)O; conditions: Aspergillus fumigatus Af293
[8] = substrate: O=P(O)(O)OP(=O)(O)OCc1ccccc1; conditions: Aspergillus fumigatus Af293
[9] = substrate: O=P(O)(O)OP(=O)(O)OCC=C1CCCC1; conditions: Aspergillus fumigatus Af293
[10] = substrate: COc1ccccc1COP(=O)(O)OP(=O)(O)O; conditions: Aspergillus fumigatus Af293
[11] = substrate: O=P(O)(O)OP(=O)(O)OCc1ccc(Br)cc1; conditions: Aspergillus fumigatus Af293
[12] = substrate: C/C(Br)=C/COP(=O)(O)OP(=O)(O)O; conditions: Aspergillus fumigatus Af293
[13] = substrate: C=C/C=C(\C)COP(=O)(O)OP(=O)(O)O; conditions: Aspergillus fumigatus Af293
[14] = substrate: CCC(=CCOP(=O)(O)OP(=O)(O)O)CC; conditions: Aspergillus fumigatus Af293
[15] = substrate: CC(C)=C/C=C/COP(=O)(O)OP(=O)(O)O; conditions: Aspergillus fumigatus Af293
[16] = substrate: C/C(Cl)=C/COP(=O)(O)OP(=O)(O)O; conditions: Aspergillus fumigatus Af293
[17] = substrate: O=P(O)(O)OP(=O)(O)OCc1ccc(F)cc1; conditions: Aspergillus fumigatus Af293
[18] = substrate: COc1cccc(COP(=O)(O)OP(=O)(O)O)c1; conditions: Aspergillus fumigatus Af293
[19] = substrate: C=C/C=C/COP(=O)(O)OP(=O)(O)O; conditions: Aspergillus fumigatus Af293
[20] = substrate: O=P(O)(O)OP(=O)(O)OCC=C1CCCCC1; conditions: Aspergillus fumigatus Af293; remark: listed apart in the source
[21] = substrate: C/C=C/COP(=O)(O)OP(=O)(O)O; conditions: Aspergillus fumigatus Af293; remark: listed apart in the source
[22] = substrate: O=P(O)(O)OP(=O)(O)OCc1ccc(Cl)cc1; conditions: Aspergillus fumigatus Af293; remark: listed apart in the source
[23] = substrate: CC/C(C)=C/COP(=O)(O)OP(=O)(O)O; conditions: Aspergillus fumigatus Af293; remark: listed apart in the source
[24] = substrate: O=P(O)(O)OP(=O)(O)OCC1=CCCCC1; conditions: Aspergillus fumigatus Af293; remark: listed apart in the source
[25] = substrate: C/C=C/C=C(\C)COP(=O)(O)OP(=O)(O)O; conditions: Aspergillus fumigatus Af293; remark: listed apart in the source
[26] = substrate: O=P(O)(O)OP(=O)(O)OCc1ccccc1; conditions: Aspergillus fumigatus Af293; remark: listed apart in the source
[27] = substrate: O=P(O)(O)OP(=O)(O)OCC=C1CCCC1; conditions: Aspergillus fumigatus Af293; remark: listed apart in the source
[28] = substrate: COc1ccccc1COP(=O)(O)OP(=O)(O)O; conditions: Aspergillus fumigatus Af293; remark: listed apart in the source
[29] = substrate: O=P(O)(O)OP(=O)(O)OCc1ccc(Br)cc1; conditions: Aspergillus fumigatus Af293; remark: listed apart in the source
[30] = substrate: C=C/C=C(\C)COP(=O)(O)OP(=O)(O)O; conditions: Aspergillus fumigatus Af293; remark: listed apart in the source
[31] = substrate: CCC(=CCOP(=O)(O)OP(=O)(O)O)CC; conditions: Aspergillus fumigatus Af293; remark: listed apart in the source
[32] = substrate: CC(C)=C/C=C/COP(=O)(O)OP(=O)(O)O; conditions: Aspergillus fumigatus Af293; remark: listed apart in the source
[33] = substrate: C/C(Cl)=C/COP(=O)(O)OP(=O)(O)O; conditions: Aspergillus fumigatus Af293; remark: listed apart in the source
[34] = substrate: O=P(O)(O)OP(=O)(O)OCc1ccc(F)cc1; conditions: Aspergillus fumigatus Af293; remark: listed apart in the source
[35] = substrate: COc1cccc(COP(=O)(O)OP(=O)(O)O)c1; conditions: Aspergillus fumigatus Af293; remark: listed apart in the source
[36] = substrate: C=C/C=C/COP(=O)(O)OP(=O)(O)O; conditions: Aspergillus fumigatus Af293; remark: listed apart in the source
[37] = substrate: O=P(O)(O)OP(=O)(O)OCC=C1CCCCC1; conditions: Aspergillus fumigatus Af293; remark: listed apart in the source
[38] = substrate: C/C=C/COP(=O)(O)OP(=O)(O)O; conditions: Aspergillus fumigatus Af293; remark: listed apart in the source
[39] = substrate: O=P(O)(O)OP(=O)(O)OCc1ccccc1; conditions: Aspergillus fumigatus Af293; remark: listed apart in the source
[40] = substrate: O=P(O)(O)OP(=O)(O)OCC=C1CCCC1; conditions: Aspergillus fumigatus Af293; remark: listed apart in the source
[41] = substrate: COc1ccccc1COP(=O)(O)OP(=O)(O)O; conditions: Aspergillus fumigatus Af293; remark: listed apart in the source
[42] = substrate: O=P(O)(O)OP(=O)(O)OCc1ccc(Br)cc1; conditions: Aspergillus fumigatus Af293; remark: listed apart in the source
[43] = substrate: CCC(=CCOP(=O)(O)OP(=O)(O)O)CC; conditions: Aspergillus fumigatus Af293; remark: listed apart in the source
[44] = substrate: O=P(O)(O)OP(=O)(O)OCc1ccc(F)cc1; conditions: Aspergillus fumigatus Af293; remark: listed apart in the source
[45] = substrate: COc1cccc(COP(=O)(O)OP(=O)(O)O)c1; conditions: Aspergillus fumigatus Af293; remark: listed apart in the source

COc1ccc(COP(=O)(O)OP(=O)(O)O)c(OC)c1
Activity [1]: inactive

C=C(C)COP(=O)(O)OP(=O)(O)O
Activity [1]: inactive

COc1ccc(COP(=O)(O)OP(=O)(O)O)cc1
Activity [1]: inactive

O=C1NC(O)c2c1c1c3cc(CC=C4CCCC4)ccc3[nH]c1c1[nH]c3ccccc3c21 (stereo not given)
IC50 (HCT-116): 58 µM

CC/C(C)=C/Cc1ccc2[nH]c3c4[nH]c5ccccc5c4c4c(c3c2c1)C(=O)NC4O (stereo not given)
IC50 (HCT-116): 38 µM

CC(C)=CCc1ccc2[nH]c3c4[nH]c5ccccc5c4c4c(c3c2c1)C(=O)NC4O (stereo not given)
IC50 (HCT-116): 62 µM

CC(=O)COP(=O)(O)OP(=O)(O)O
Activity [1]: inactive

COc1ccc(COP(=O)(O)OP(=O)(O)O)cc1OC
Activity [1]: inactive

Cc1ccc(COP(=O)(O)OP(=O)(O)O)cc1
Activity [1]: inactive

COc1cc(COP(=O)(O)OP(=O)(O)O)cc(OC)c1OC
Activity [1]: inactive

O=C1NC(O)c2c1c1c3ccccc3[nH]c1c1[nH]c3ccccc3c21 (stereo not given)
IC50 (HCT-116): 11 µM

O=C1NC(O)c2c1c1c3cc(CC4=CCCCC4)ccc3[nH]c1c1[nH]c3ccccc3c21 (stereo not given)
IC50 (HCT-116): 61 µM

CCC(=CCc1ccc2[nH]c3c4[nH]c5ccccc5c4c4c(c3c2c1)C(=O)NC4O)CC (stereo not given)
IC50 (HCT-116): 35 µM

O=P(O)(O)OP(=O)(O)OCc1cc(F)cc(F)c1
Activity [1]: inactive

O=[N+]([O-])c1ccc(COP(=O)(O)OP(=O)(O)O)cc1
Activity [1]: inactive

O=C1NC(O)c2c1c1c3cc(CC=C4CCCCC4)ccc3[nH]c1c1[nH]c3ccccc3c21 (stereo not given)
IC50 (HCT-116): 31 µM

B1: Tryptophan dimethylallyltransferase (Neosartorya fumigata (strain ATCC MYA-4609 / Af293 / CBS 101355 / FGSCA1100) (Aspergillus fumigatus)), Q50EL0 (protein)
chain: MKAANASSAEAYRVLSRAFRFDNEDQKLWWHSTAPMFAKMLETANYTTPCQYQYLITYKECVIPSLGCYPTNSAPRWLSILTRYGTPFELSLNCSNSIVRYTFEPINQHTGTDKDPFNTHAIWESLQHLLPLEKSIDLEWFRHFKHDLTLNSEESAFLAHNDRLVGGTIRTQNKLALDLKDGRFALKTYIYPALKAVVTGKTIHELVFGSVRRLAVREPRILPPLNMLEEYIRSRGSKSTASPRLVSCDLTSPAKSRIKIYLLEQMVSLEAMEDLWTLGGRRRDASTLEGLSLVRELWDLIQLSPGLKSYPAPYLPLGVIPDERLPLMANFTLHQNDPVPEPQVYFTTFGMNDMAVADALTTFFERRGWSEMARTYETTLKSYYPHADHDKLNYLHAYISFSYRDRTPYLSVYLQSFETGDWAVANLSESKVKCQDAACQPTSLPPDLSKTGVYYSGLH
kcat/Km [2]: 2.2 mM⁻¹ min⁻¹
kcat/Km [3]: 3.9 mM⁻¹ min⁻¹
kcat/Km [4]: 0.46 mM⁻¹ min⁻¹
kcat/Km [5]: 21 mM⁻¹ min⁻¹
kcat/Km [6]: 1 mM⁻¹ min⁻¹
kcat/Km [7]: 12 mM⁻¹ min⁻¹
kcat/Km [8]: 6.2 mM⁻¹ min⁻¹
kcat/Km [9]: 16 mM⁻¹ min⁻¹
kcat/Km [10]: 3.4 mM⁻¹ min⁻¹
kcat/Km [11]: 0.42 mM⁻¹ min⁻¹
kcat/Km [12]: 1.3 mM⁻¹ min⁻¹
kcat/Km [13]: 16 mM⁻¹ min⁻¹
kcat/Km [14]: 17 mM⁻¹ min⁻¹
kcat/Km [15]: 26 mM⁻¹ min⁻¹
kcat/Km [16]: 2.5 mM⁻¹ min⁻¹
kcat/Km [17]: 0.69 mM⁻¹ min⁻¹
kcat/Km [18]: 0.23 mM⁻¹ min⁻¹
kcat/Km [19]: 39 mM⁻¹ min⁻¹
kcat [20]: 3.2 min⁻¹
kcat [21]: 0.57 min⁻¹
kcat [22]: 0.196 min⁻¹
kcat [23]: 9.9 min⁻¹
kcat [24]: 0.16 min⁻¹
kcat [25]: 16.9 min⁻¹
kcat [26]: 1.36 min⁻¹
kcat [27]: 5.04 min⁻¹
kcat [28]: 1.93 min⁻¹
kcat [29]: 0.134 min⁻¹
kcat [30]: 20.2 min⁻¹
kcat [31]: 6.5 min⁻¹
kcat [32]: 28 min⁻¹
kcat [33]: 1.3 min⁻¹
kcat [34]: 0.276 min⁻¹
kcat [35]: 0.17 min⁻¹
kcat [36]: 26 min⁻¹
Km [37]: 1400 µM
Km [38]: 140 µM
Km [39]: 220 µM
Km [40]: 310 µM
Km [41]: 570 µM
Km [42]: 320 µM
Km [43]: 370 µM
Km [44]: 400 µM
Km [45]: 730 µM
